Reference: ChEMBL document CHEMBL5303300, “EUbOPEN Chemogenomics Library - Multiplex” (2023)
“And” between values parts separate entries of the source, which are not always exact repeats. Equal entries are not always repeated.

Test system: U2OS
Assay: Multiplex assay against U2OS
Format: toxicity, cell-based
Settings: human, number of replicates 2
Summary of the method: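 Values for tubulin, mitochondrial-mass and membrane-permeability phenotypes are per cents of cells with healthy nuclei. These cells were identified by CellPathfinder machine-learning gating of live cells that had been stained at seeding with Hoechst33342, BioTracker Green Microtubule Cytoskeleton Dye, MitoTracker Red and Annexin V Alexa Fluor 680 and imaged on a CQ1 microscope at 37°C and 5% CO2 after compound addition. The gating first set Hoechst high-intensity objects apart from normal cells, then split normal cells into healthy, pyknosed or fragmented nuclei, and pyknosed cells into mitotic or apoptotic.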

[1] = 12 h, 1 µM, compound concentration 1 uM
[2] = 12 h, 10 µM, compound concentration 10 uM
[3] = 24 h, 1 µM, compound concentration 1 uM
[4] = 24 h, 10 µM, compound concentration 10 uM
[5] = 48 h, 1 µM, compound concentration 1 uM
[6] = 48 h, 10 µM, compound concentration 10 uM

O=C1NC(=NCc2cccs2)SC1=Cc1ccc2ncccc2c1
Population Apoptotic (%) [1]: 100% and 60%
Population Healthy Nuclei (%) [1]: 68% and 89%
Population Hoechst High Intensity Objects (%) [1]: 0%
Population Membrane Permeable-Phenotype (%) [1]: 0% and 1%
Population Mitochondria Different-Phenotype (%) [1]: 0% and 1%
Population Normal (%) [1]: 100%
Population Pyknosed Nuclei (%) [1]: 9% and 6%
Population Tubulin-Different-Phenotype (%) [1]: 59% and 88%
Population Apoptotic (%) [2]: 71% and 81%
Population Healthy Nuclei (%) [2]: 57% and 85%
Population Hoechst High Intensity Objects (%) [2]: 0%
Population Membrane Permeable-Phenotype (%) [2]: 5% and 7%
Population Mitochondria Different-Phenotype (%) [2]: 0% and 4%
Population Mitotic Cells (%) [2]: 28% and 18%
Population Normal (%) [2]: 100%
Population Pyknosed Nuclei (%) [2]: 21% and 8%
Population Tubulin-Different-Phenotype (%) [2]: 31% and 33%
Population Apoptotic (%) [3]: 63% and 61%
Population Fragmented Nuclei (%) [3]: 11% and 4%
Population Healthy Nuclei (%) [3]: 66% and 89%
Population Hoechst High Intensity Objects (%) [3]: 0%
Population Membrane Permeable-Phenotype (%) [3]: 5% and 0%
Population Mitochondria Different-Phenotype (%) [3]: 0%
Population Mitotic Cells (%) [3]: 36% and 38%
Population Normal (%) [3]: 100%
Population Tubulin-Different-Phenotype (%) [3]: 67% and 82%
Population Apoptotic (%) [4]: 100% and 75%
Population Healthy Nuclei (%) [4]: 56% and 79%
Population Hoechst High Intensity Objects (%) [4]: 0%
Population Membrane Permeable-Phenotype (%) [4]: 0% and 3%
Population Mitochondria Different-Phenotype (%) [4]: 0% and 4%
Population Mitotic Cells (%) [4]: 0% and 25%
Population Normal (%) [4]: 100%
Population Pyknosed Nuclei (%) [4]: 26% and 15%
Population Tubulin-Different-Phenotype (%) [4]: 26% and 41%
Population Apoptotic (%) [5]: 92% and 73%
Population Healthy Nuclei (%) [5]: 57% and 88%
Population Hoechst High Intensity Objects (%) [5]: 0%
Population Membrane Permeable-Phenotype (%) [5]: 4% and 2%
Population Mitochondria Different-Phenotype (%) [5]: 0%
Population Normal (%) [5]: 100%
Population Tubulin-Different-Phenotype (%) [5]: 70% and 90%
Population Apoptotic (%) [6]: 84%
Population Fragmented Nuclei (%) [6]: 17% and 12%
Population Healthy Nuclei (%) [6]: 36% and 60%
Population Hoechst High Intensity Objects (%) [6]: 2% and 0%
Population Membrane Permeable-Phenotype (%) [6]: 6% and 4%
Population Mitotic Cells (%) [6]: 15%
Population Normal (%) [6]: 97% and 100%
Population Pyknosed Nuclei (%) [6]: 46% and 26%
Population Tubulin-Different-Phenotype (%) [6]: 60% and 55%

CC1=C(C)C(=O)C(C(CCCCCC(=O)O)c2ccccc2)=C(C)C1=O (centres undefined) [SERATRODAST]
Population Apoptotic (%) [1]: 66% and 64%
Population Fragmented Nuclei (%) [1]: 11% and 5%
Population Healthy Nuclei (%) [1]: 80% and 84%
Population Hoechst High Intensity Objects (%) [1]: 0%
Population Membrane Permeable-Phenotype (%) [1]: 3% and 2%
Population Mitochondria Different-Phenotype (%) [1]: 3% and 0%
Population Mitotic Cells (%) [1]: 33% and 36%
Population Normal (%) [1]: 100%
Population Pyknosed Nuclei (%) [1]: 8% and 9%
Population Tubulin-Different-Phenotype (%) [1]: 100% and 92%
Population Apoptotic (%) [2]: 75% and 37%
Population Healthy Nuclei (%) [2]: 68% and 84%
Population Hoechst High Intensity Objects (%) [2]: 0%
Population Membrane Permeable-Phenotype (%) [2]: 0% and 1%
Population Mitochondria Different-Phenotype (%) [2]: 0%
Population Mitotic Cells (%) [2]: 25% and 62%
Population Normal (%) [2]: 100%
Population Pyknosed Nuclei (%) [2]: 5% and 11%
Population Tubulin-Different-Phenotype (%) [2]: 80% and 94%
Population Apoptotic (%) [3]: 75% and 54%
Population Fragmented Nuclei (%) [3]: 7% and 2%
Population Healthy Nuclei (%) [3]: 82% and 88%
Population Hoechst High Intensity Objects (%) [3]: 0%
Population Membrane Permeable-Phenotype (%) [3]: 3%
Population Mitochondria Different-Phenotype (%) [3]: 3% and 1%
Population Mitotic Cells (%) [3]: 25% and 45%
Population Normal (%) [3]: 100%
Population Pyknosed Nuclei (%) [3]: 10% and 8%
Population Tubulin-Different-Phenotype (%) [3]: 100% and 92%
Population Apoptotic (%) [4]: 50% and 66%
Population Healthy Nuclei (%) [4]: 70% and 88%
Population Hoechst High Intensity Objects (%) [4]: 0%
Population Membrane Permeable-Phenotype (%) [4]: 1% and 2%
Population Mitochondria Different-Phenotype (%) [4]: 1% and 0%
Population Mitotic Cells (%) [4]: 50% and 33%
Population Normal (%) [4]: 100%
Population Pyknosed Nuclei (%) [4]: 6%
Population Tubulin-Different-Phenotype (%) [4]: 92%
Population Apoptotic (%) [5]: 33% and 43%
Population Fragmented Nuclei (%) [5]: 4% and 3%
Population Healthy Nuclei (%) [5]: 89% and 91%
Population Hoechst High Intensity Objects (%) [5]: 0%
Population Membrane Permeable-Phenotype (%) [5]: 0% and 1%
Population Mitochondria Different-Phenotype (%) [5]: 0%
Population Mitotic Cells (%) [5]: 66% and 56%
Population Normal (%) [5]: 100%
Population Pyknosed Nuclei (%) [5]: 5% and 4%
Population Tubulin-Different-Phenotype (%) [5]: 100% and 94%
Population Apoptotic (%) [6]: 58%
Population Fragmented Nuclei (%) [6]: 12% and 3%
Population Healthy Nuclei (%) [6]: 79% and 90%
Population Hoechst High Intensity Objects (%) [6]: 0%
Population Membrane Permeable-Phenotype (%) [6]: 0% and 2%
Population Mitochondria Different-Phenotype (%) [6]: 0%
Population Mitotic Cells (%) [6]: 41%
Population Normal (%) [6]: 99%
Population Pyknosed Nuclei (%) [6]: 8% and 6%
Population Tubulin-Different-Phenotype (%) [6]: 89% and 95%
